The values that follow come from ChEMBL document CHEMBL3596117, “Identification of 3,5,6-substituted indolin-2-one's inhibitors of Aurora B by development of a luminescent kinase assay” (Bioorg Med Chem Lett, 2015).

SMILES strings stand for the structures.

What is called inhibition is the change of the read-out against control, counted positive when it falls. A low value points to little suppression. In general, IC50 refers to the midpoint of a concentration-inhibition curve.

T1 sequence (Q96GD4 whole entry): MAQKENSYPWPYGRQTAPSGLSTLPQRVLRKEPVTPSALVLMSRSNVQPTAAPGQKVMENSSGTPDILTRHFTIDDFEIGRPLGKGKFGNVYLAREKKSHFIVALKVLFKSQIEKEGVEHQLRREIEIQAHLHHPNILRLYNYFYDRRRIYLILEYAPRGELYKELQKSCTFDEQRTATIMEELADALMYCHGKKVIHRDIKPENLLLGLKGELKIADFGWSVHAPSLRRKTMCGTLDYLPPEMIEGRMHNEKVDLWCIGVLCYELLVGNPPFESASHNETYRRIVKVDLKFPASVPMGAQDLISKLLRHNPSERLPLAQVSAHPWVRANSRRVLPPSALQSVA

The first assay has as its target T1, Aurora kinase B (Homo sapiens, UniProt Q96GD4). Description: Inhibition of aurora B kinase (unknown origin) at 10 uM using ATP and SB2 substrate incubated at 37 degC for 2 hrs by kinase-Glo reagent based luminescent kinase assay. In a few lines: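 Aurora B at 300 ng/well with ATP and peptide substrate SB2 at the optimized levels. DMSO was kept below 2% by volume. Activity was read by Kinase-Glo luminescence, which measures the ATP left after the reaction.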
In general terms: Kinase-Glo measures the ATP left after a reaction by luminescence.
On to `O=C1Cc2cc(N3CCOCC3)c(NC(=O)Nc3ccc(F)cc3)cc2N1`, for which the inhibition was under 30%.

`C=CCNC(=S)Nc1cc2c(cc1Oc1cc(C)cc(C)c1)C(Cc1ccccc1)C(=O)N2` (stereo not given) came in with an inhibition of under 30%. On the same count and under the same terms, as for `CCCCC1C(=O)Nc2cc(NC(=O)Nc3ccc(F)cc3)c(N3CCOCC3)cc21` (stereo not given), the figure is under 30%. Still for that read-out and setting: the value for `CCCC1(C(=O)OCC)C(=O)Nc2cc(NC(C)=O)c(N3CCN(c4cccc(C)c4C)CC3)cc21` (stereo not given) was under 30%; that for `Cc1cc(C)cc(Oc2cc3c(cc2NS(=O)(=O)c2ccc(F)cc2)NC(=O)C3Cc2ccccc2)c1` (stereo not given) was under 30%; that for `COc1ccc(/C=C2\C(=O)Nc3cc(NC(C)=O)c(N4CCOCC4)cc32)cc1` was under 30%.

For the compound `C=CCC1C(=O)Nc2cc(NC(=O)Nc3ccc(F)cc3)c(N(CCC)CCC)cc21` (stereo not given), the inhibition was under 30%. `CCCCCCCNC(=O)Nc1cc2c(cc1N1CCN(C(=O)OCC)CC1)/C(=C/c1ccc[nH]1)C(=O)N2` returned an inhibition of under 30%. `O=C(Nc1ccc(C(F)(F)F)cc1)Nc1cc2c(cc1N1CCCC1)/C(=C/c1ccc[nH]1)C(=O)N2`: the inhibition was determined as 97%.

As to `CCN(CC)c1cc2c(cc1NC(C)=O)NC(=O)/C2=C\c1cccs1`, the inhibition is under 30%.

For the compound `CCCC1(C(=O)OCC)C(=O)Nc2cc(NC(=O)Nc3ccc(F)cc3)c(N3CCN(c4cccc(C)c4C)CC3)cc21` (stereo not given), the inhibition is under 30%.

`CCN(CC)c1cc2c(cc1NC(C)=O)NC(=O)/C2=C\c1ccccn1` returned an inhibition of under 30%.

As to `Cc1cc(C)cc(Oc2cc3c(cc2NC(=O)Nc2ccc(OC(F)(F)F)cc2)NC(=O)C3Cc2ccccc2)c1` (stereo not given), the inhibition was under 30%. Still for that read-out and setting: the value for `C=CCNC(=S)Nc1cc2c(cc1N(CCC)CCC)/C(=C/c1ccc3c(c1)OCO3)C(=O)N2` was 31%. Same read-out and setting: the value for `C=CCC1C(=O)Nc2cc(NC(=S)Nc3ccccc3OC)c(N(CCC)CCC)cc21` (stereo not given) was 35%; that for `CCc1ccc(Oc2cc3c(cc2NS(=O)(=O)c2ccc(C)cc2)NC(=O)C3)cc1` was under 30%.

Compound `CC(=O)Nc1cc2c(cc1N1CCOCC1)/C(=C/c1ccco1)C(=O)N2` had an inhibition of under 30%. As to `O=C(Nc1ccc(C(F)(F)F)cc1)Nc1cc2c(cc1N1CCCC1)/C(=C/c1cccs1)C(=O)N2`, the inhibition came out at 47%. Same read-out and setting: as for `O=C(Nc1ccc(F)cc1)Nc1cc2c(cc1N1CCOCC1)/C(=C/c1ccc(F)cc1)C(=O)N2`, the figure is 65%; as for `CCC/C=C1\C(=O)Nc2cc(NC(C)=O)c(N(CC)CC)cc21`, under 30%; as for `CCN(CC)c1cc2c(cc1NC(C)=O)NC(=O)/C2=C\c1ccc[nH]1`, 83%.

The next assay concerns the target T1, Aurora kinase B. Description: Inhibition of aurora B kinase (unknown origin) using ATP and SB2 substrate incubated at 37 degC for 2 hrs by kinase-Glo reagent based luminescent kinase assay. In a few lines:
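Aurora B at 300 ng/well with ATP and peptide substrate SB2 at optimized levels, DMSO below 2% by volume. Kinase activity was quantified by Kinase-Glo luminescence of the ATP remaining after the reaction. The assay was validated with 48 enzyme-containing and 48 enzyme-free wells for the Z′-factor. IC50 values were derived from this luminescent assay.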
In the case of `O=C(Nc1ccc(C(F)(F)F)cc1)Nc1cc2c(cc1N1CCCC1)/C(=C/c1ccc[nH]1)C(=O)N2`, 1800 nM corresponded to half-maximal inhibition (IC50). The compound `O=C(Nc1ccc(F)cc1)Nc1cc2c(cc1N1CCOCC1)/C(=C/c1ccc3c(c1)OCO3)C(=O)N2` yielded an IC50 of 8200 nM. Compound `O=C(Nc1ccc(F)cc1)Nc1cc2c(cc1N1CCOCC1)/C(=C/c1ccc[nH]1)C(=O)N2` registered an IC50 of 3300 nM. On the same count and under the same terms, as for `CCN(CC)c1cc2c(cc1NC(C)=O)NC(=O)/C2=C\c1ccc[nH]1`, the figure is 2500 nM.
